Here are results for two compounds from ChEMBL document CHEMBL4706730, “A Set of Highly Sensitive Sirtuin Fluorescence Probes for Screening Small-Molecular Sirtuin Defatty-Acylase Inhibitors” (ACS Med Chem Lett, 2021).

The target of assay [1] is T1, NAD-dependent protein deacetylase sirtuin-2 (Homo sapiens, UniProt Q8IXJ6).
T1 sequence (Q8IXJ6 whole entry): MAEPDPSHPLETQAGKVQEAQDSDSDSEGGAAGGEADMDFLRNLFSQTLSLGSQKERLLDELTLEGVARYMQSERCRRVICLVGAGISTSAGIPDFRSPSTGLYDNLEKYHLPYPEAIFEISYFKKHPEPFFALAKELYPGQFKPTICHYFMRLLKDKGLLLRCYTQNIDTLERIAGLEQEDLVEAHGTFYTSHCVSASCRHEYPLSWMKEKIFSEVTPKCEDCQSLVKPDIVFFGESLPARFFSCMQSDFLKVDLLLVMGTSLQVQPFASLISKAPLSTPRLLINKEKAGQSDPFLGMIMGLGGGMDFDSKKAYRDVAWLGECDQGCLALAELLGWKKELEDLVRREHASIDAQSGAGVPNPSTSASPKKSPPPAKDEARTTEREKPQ
Nature of the assay: Inhibition of 5-(3-((1r,4r)-4-((5S,8S,11S,14S,17S,20S,29S)-11-((1H-imidazol-4-yl)methyl)-1,33-diamino-5-carbamoyl-17-(4-(4-(4-((4-(dimethylamino)phenyl)diazenyl)phenyl)butanamido)butyl)-8,14-bis(3-guanidinopropyl)-20-methyl-7,10,13,16,19,22,25,28-octaoxo-6,9,12,15,18,21,24,27-octaazatritriacontan-29-ylcarbamoyl)cyclohexyl)thioureido)-2-(6-hydroxy-3-oxo-3H-xanthen-9-yl)benzoic acid binding to SIRT2 (unknown origin) measured after 2 hrs in presence of NAD+ by fluorometric method. A digest of the protocol:
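The second screen used the same SIRT2 one-step FRET probe conditions, validated at 2.92 nM SIRT2. Compounds were tested over a range of concentrations to check dose-dependency, and the IC50 was derived from the dose–response curve.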

For assay [2], the target named is NAD-dependent protein deacylase sirtuin-6 (Homo sapiens) (UniProt Q8N6T7). The experiment in a line: Inhibition of 5-[[(1r,4r)-4-[[(1S)-4-amino-1-[[(1S,2R)-1-[[(1S)-2-[[(1S)-1-[[(1S)-1-[[(1S)-2-[[(1S,2R)-1-[[2-(carboxymethylamino)-2-oxoethyl]carbamoyl]-2-hydroxypropyl]amino]-1-(hydroxymethyl)-2-oxoethyl]carbamoyl]-5-[3-[N-methyl-4-[(4-nitrophenyl)azo]anilino]propanoylamino]pentyl]carbamoyl]-4-guanidinobutyl]amino]-1-methyl-2-oxoethyl]carbamoyl]-2-hydroxypropyl]carbamoyl]-4-oxobutyl]carbamoyl]cyclohexyl]carbamothioylamino]-2-(3-hydroxy-6-oxoxanthen-9-yl)benzoic acid binding to SIRT6 (unknown origin) at 50 uM measured after 2 hrs in presence of NAD+ by fluorometric method.
Target sequence in this assay (Q8N6T7 whole entry): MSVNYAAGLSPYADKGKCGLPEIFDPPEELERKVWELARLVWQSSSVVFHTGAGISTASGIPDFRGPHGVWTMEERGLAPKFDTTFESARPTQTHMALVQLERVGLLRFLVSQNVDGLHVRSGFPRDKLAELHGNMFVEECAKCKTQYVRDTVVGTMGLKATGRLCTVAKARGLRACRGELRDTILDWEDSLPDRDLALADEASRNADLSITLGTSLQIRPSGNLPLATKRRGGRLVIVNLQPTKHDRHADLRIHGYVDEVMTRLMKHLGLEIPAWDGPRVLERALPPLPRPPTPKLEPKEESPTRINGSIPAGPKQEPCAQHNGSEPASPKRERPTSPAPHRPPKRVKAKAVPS

Assay [3] deals with T2, NAD-dependent protein deacetylase sirtuin-1 (Homo sapiens) (UniProt Q96EB6).
T2 sequence (whole entry): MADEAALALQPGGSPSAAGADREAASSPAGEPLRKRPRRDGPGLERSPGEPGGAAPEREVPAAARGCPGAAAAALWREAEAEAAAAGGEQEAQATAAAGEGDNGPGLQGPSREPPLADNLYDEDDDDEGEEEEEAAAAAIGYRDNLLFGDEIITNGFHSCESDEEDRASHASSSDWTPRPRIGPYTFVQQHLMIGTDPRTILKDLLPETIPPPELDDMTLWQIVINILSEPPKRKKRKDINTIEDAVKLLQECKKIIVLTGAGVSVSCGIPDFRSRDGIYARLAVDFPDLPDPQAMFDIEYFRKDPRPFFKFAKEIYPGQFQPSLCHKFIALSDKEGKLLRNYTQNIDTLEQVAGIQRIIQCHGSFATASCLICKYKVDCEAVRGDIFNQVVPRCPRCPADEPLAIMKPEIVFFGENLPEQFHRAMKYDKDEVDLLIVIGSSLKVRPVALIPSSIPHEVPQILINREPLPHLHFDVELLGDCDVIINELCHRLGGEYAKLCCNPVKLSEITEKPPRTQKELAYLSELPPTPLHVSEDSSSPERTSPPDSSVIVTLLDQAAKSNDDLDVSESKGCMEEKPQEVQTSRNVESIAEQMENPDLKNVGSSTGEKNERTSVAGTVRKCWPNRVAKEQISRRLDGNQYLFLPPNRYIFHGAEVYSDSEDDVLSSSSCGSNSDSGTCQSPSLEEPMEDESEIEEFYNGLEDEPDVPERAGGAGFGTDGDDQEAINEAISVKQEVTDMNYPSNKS
The experiment in a line: Inhibition of 5-(3-((1r,4r)-4-((5S,8S,11S,14S,17S,20S,29S)-11-((1H-imidazol-4-yl)methyl)-1,33-diamino-5-carbamoyl-17-(4-(4-(4-((4-(dimethylamino)phenyl)diazenyl)phenyl)butanamido)butyl)-8,14-bis(3-guanidinopropyl)-20-methyl-7,10,13,16,19,22,25,28-octaoxo-6,9,12,15,18,21,24,27-octaazatritriacontan-29-ylcarbamoyl)cyclohexyl)thioureido)-2-(6-hydroxy-3-oxo-3H-xanthen-9-yl)benzoic acid binding to SIRT1 (unknown origin) at 50 uM measured after 2 hrs in presence of NAD+ by fluorometric method.

The target of assay [4] is T3, NAD-dependent protein deacetylase sirtuin-2 (Homo sapiens) (UniProt Q8IXJ6).
T3 sequence (whole entry): T1 sequence (Q8IXJ6 whole entry)
The experiment in a line: (§1) Inhibition of p53(Myr)-AMC binding to SIRT2 (unknown origin) incubated for 3 hrs in presence of NAD+ followed by trypsin addition and measured at 5 mins interval for 20 mins by fluorometric method. To be noted: time 200.0 min.

Assay [5] addresses T1, NAD-dependent protein deacetylase sirtuin-2. The description is as §1.
Assay [6] has as its target T4, NAD-dependent protein deacetylase sirtuin-3, mitochondrial (Homo sapiens) (UniProt Q9NTG7).
T4 sequence (whole entry): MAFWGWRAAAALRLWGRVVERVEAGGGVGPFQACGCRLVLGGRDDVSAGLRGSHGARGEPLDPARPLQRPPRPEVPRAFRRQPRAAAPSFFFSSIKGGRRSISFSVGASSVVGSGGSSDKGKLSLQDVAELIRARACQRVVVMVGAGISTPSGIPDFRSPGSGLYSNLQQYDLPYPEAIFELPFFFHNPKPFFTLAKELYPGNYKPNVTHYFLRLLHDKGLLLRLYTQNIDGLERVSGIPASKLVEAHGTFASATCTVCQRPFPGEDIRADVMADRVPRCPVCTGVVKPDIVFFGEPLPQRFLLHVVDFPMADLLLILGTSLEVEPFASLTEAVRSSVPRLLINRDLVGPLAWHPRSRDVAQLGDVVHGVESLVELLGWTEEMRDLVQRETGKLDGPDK
Nature of the assay: Inhibition of 5-(3-((1r,4r)-4-((5S,8S,11S,14S,17S,20S,29S)-11-((1H-imidazol-4-yl)methyl)-1,33-diamino-5-carbamoyl-17-(4-(4-(4-((4-(dimethylamino)phenyl)diazenyl)phenyl)butanamido)butyl)-8,14-bis(3-guanidinopropyl)-20-methyl-7,10,13,16,19,22,25,28-octaoxo-6,9,12,15,18,21,24,27-octaazatritriacontan-29-ylcarbamoyl)cyclohexyl)thioureido)-2-(6-hydroxy-3-oxo-3H-xanthen-9-yl)benzoic acid binding to SIRT3 (unknown origin) at 50 uM measured after 2 hrs in presence of NAD+ by fluorometric method.

In assay [7] the target is T1, NAD-dependent protein deacetylase sirtuin-2. Nature of the assay: Inhibition of SIRT2 deacetylation activity (unknown origin) using FLUOR DE LYS SIRT2 peptide as substrate incubated for 2 hrs in presence of NAD+ measured at 5 mins interval for 20 mins by fluorescence assay.
In assay [8] the target is T3, NAD-dependent protein deacetylase sirtuin-2 (Homo sapiens). The experiment in a line: Inhibition of 5-(3-((1r,4r)-4-((5S,8S,11S,14S,17S,20S,29S)-11-((1H-imidazol-4-yl)methyl)-1,33-diamino-5-carbamoyl-17-(4-(4-(4-((4-(dimethylamino)phenyl)diazenyl)phenyl)butanamido)butyl)-8,14-bis(3-guanidinopropyl)-20-methyl-7,10,13,16,19,22,25,28-octaoxo-6,9,12,15,18,21,24,27-octaazatritriacontan-29-ylcarbamoyl)cyclohexyl)thioureido)-2-(6-hydroxy-3-oxo-3H-xanthen-9-yl)benzoic acid binding to SIRT2 (unknown origin) at 10 uM measured after 2 hrs in presence of NAD+ by fluorometric method relative to control. In outline:
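In the primary library screen, 384-well plates held SIRT2 with the Dabcyl-BH/H4K16 one-step FRET probe. Each compound was tested at 10 μM with 0.5% DMSO, and inhibition was taken from the fluorescence signal.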

For assay [9], the target named is NAD-dependent protein deacylase sirtuin-6 (Homo sapiens) (UniProt Q8N6T7). Nature of the assay: Inhibition of 5-[[(1r,4r)-4-[[(1S)-4-amino-1-[[(1S,2R)-1-[[(1S)-2-[[(1S)-1-[[(1S)-1-[[(1S)-2-[[(1S,2R)-1-[[2-(carboxymethylamino)-2-oxoethyl]carbamoyl]-2-hydroxypropyl]amino]-1-(hydroxymethyl)-2-oxoethyl]carbamoyl]-5-[3-[N-methyl-4-[(4-nitrophenyl)azo]anilino]propanoylamino]pentyl]carbamoyl]-4-guanidinobutyl]amino]-1-methyl-2-oxoethyl]carbamoyl]-2-hydroxypropyl]carbamoyl]-4-oxobutyl]carbamoyl]cycl ….
Target sequence in this assay (Q8N6T7 whole entry, looked up): as the sequence (Q8N6T7 whole entry) above

pIC50: −log10 of the molar value. Active and inactive are the calls of the source. The rule behind the calls is not given here. Square brackets hold non-standard residues; d marks the D form. Peptide text beside a SMILES is read from it. Lys(thiomyristoyl) = CCCCCCCCCCCCCC(=S)NCCCC[C@H](N)C(=O)O Where only a bound is given, the exact number is not on record here.

As to `CCOC(=O)C[C@@H]1C[C@@H](C(C)C)[C@H](CNC(=O)c2cncnc2)C=C1C`, the pIC50 is 4.32 in [1], 4.35 in assay [5] and 5.29 in assay [7]. The inhibition entry in [2], in assay [3] and in [6] was “inactive” throughout. Besides, the inhibition entry in assay [4] is “Dose-dependent effect”; in assay [8], over 35%.
Compound `CCCCCCCCCCCCCC(=S)NCCCC[C@H](NC(=O)[C@@H](NC(=O)[C@H](CCCNC(=N)N)NC(C)=O)[C@@H](C)CC)C(=O)N[C@@H](CCCNC(=N)N)C(=O)N[C@@H](Cc1ccc(O)cc1)C(N)=O` (Ac-RI[Lys(thiomyristoyl)]RY-NH2) showed a pIC50 in assay [9] of 7.00.

One may read the pIC50 as the IC50 on a negative log10 scale, so that one unit is a factor of ten. Broadly, the inhibition is how much of the control response was suppressed.
